From PMC6445238 (Drug Design, Development and Therapy, 2019)
“Also recorded” adds a separate entry of the source. Where two headings read alike, the source gives them in different places.

Columns and labels:
Single ascending dose = type: in vivo, human
Summary of the method: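 After a single oral dose, plasma was sampled predose and at 0.25–72 h, and urine was collected over 0–24 h. Samples were mixed with DMSO and a deuterated internal standard, extracted with methanol, diluted with 0.1% ammonium acetate, and run by UPLC-MS/MS using MRM at m/z 460.1→214.2. Analysis was non-compartmental: t1/2 = 0.693/λz, AUC by linear trapezoidal rule, BLQ values before Cmax set to zero.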

[1] = SAD study, safety and tolerability; type: in vivo, human; settings: for Abdominal discomfort, number of subjects (%) / Cough, number of subjects (%) / Eye swelling, number of subjects (%) / Face injury, number of subjects (%) / Headache, number of subjects (%) / Hot flush, number of subjects (%) / Hyperbilirubinemia, number of subjects (%) / Hypoesthesia, number of subjects (%) / Influenza, number of subjects (%) / Pain in extremity, number of subjects (%) / Proteinuria, number of subjects (%) / Subjects with any TEAEs, number of subjects (%) / Syncope, number of subjects (%): N=6
Summary of the method: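 SAD cohorts were 6 active and 2 placebo healthy males given a single oral dose, with 2 sentinel subjects dosed at least 24 h before the rest. Confinement ran day −1 to day 3, with outpatient visits on days 4 and 7 and follow-up on day 14. Safety covered vital signs, clinical labs, 12-lead ECG, physical exams, and reported or observed AEs, coded with MedDRA 19.1. Counts are subjects with AEs, % of the safety population. Placebo subjects were pooled.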

[2] = cited from earlier work
[3] = 2 weeks, up to 1,000 mg/kg/day; cited from earlier work
[4] = test system: dopaminergic neurons treated with MPTP; settings: dose-dependent, ref unpublished data; cited from earlier work
[5] = test system: dopaminergic neuronal cells in the substantia nigra and striatum; settings: ref unpublished data, cited from earlier work

## Cc1nn(Cc2ccc(Br)cc2)c(C)c1NC(=O)CSc1ccccc1 [KM-819]
Single ascending dose; SAD
  variability (CV%) of AUCinf and Cmax: up to 55%
Single ascending dose; SAD, 10–400 mg
  dose proportionality of plasma exposure (AUC and Cmax) after a single dose: less than dose-proportional increase
Single ascending dose; SAD, all subjects
  24-hour recovery in urine (percent of dose): less than 1%
Single ascending dose; single 10 mg, young
  AUCinf, geometric mean (CV%): 594.2 (24.4) ng·h/mL
  AUClast, geometric mean (CV%): 583.4 (24.5) ng·h/mL
  CL/F, geometric mean (CV%): 16,830 (24.4) mL/h
  Cmax, geometric mean (CV%): 244.1 (31.4) ng/mL
  Tmax, median (min–max): 1.50 (0.50–2.00) h
  t1/2, geometric mean (CV%): 1.786 (28.3) h
  tlag, median (min–max): 0.00 (0.00–0.25) h
Single ascending dose; single 30 mg, young
  AUCinf, geometric mean (CV%): 1,731 (17.3) ng·h/mL
  AUClast, geometric mean (CV%): 1,705 (17.1) ng·h/mL
  CL/F, geometric mean (CV%): 17,340 (17.3) mL/h
  Cmax, geometric mean (CV%): 503.6 (28.0) ng/mL
  Tmax, median (min–max): 1.00 (0.50–2.00) h
  t1/2, geometric mean (CV%): 4.791 (25.0) h
  tlag, median (min–max): 0.00 (0.00–0.00) h
Single ascending dose; single 100 mg, young
  AUCinf, geometric mean (CV%): 4,872 (30.8) ng·h/mL
  AUClast, geometric mean (CV%): 4,306 (31.1) ng·h/mL
  CL/F, geometric mean (CV%): 20,530 (30.8) mL/h
  Cmax, geometric mean (CV%): 1,152 (36.7) ng/mL
  Tmax, median (min–max): 2.00 (1.00–4.00) h
  t1/2, geometric mean (CV%): 9.159 (41.2) h
  tlag, median (min–max): 0.00 (0.00–0.00) h
Single ascending dose; single 200 mg
  AUC higher in elderly than in young: 49%
  Cmax, elderly compared with young: similar
  t1/2 higher in elderly than in young: 17%
Single ascending dose; single 200 mg, elderly
  AUCinf, geometric mean (CV%): 10,970 (9.8) ng·h/mL
  AUClast, geometric mean (CV%): 10,840 (10.3) ng·h/mL
  CL/F, geometric mean (CV%): 18,230 (9.8) mL/h
  Cmax, geometric mean (CV%): 1,766 (26.0) ng/mL
  Tmax, median (min–max): 2.00 (1.0–4.00) h
  t1/2, geometric mean (CV%): 10.55 (28.5) h
  tlag, median (min–max): 0.00 (0.00–0.00) h
Single ascending dose; single 200 mg, young
  AUCinf, geometric mean (CV%): 7,338 (51.9) ng·h/mL
  AUClast, geometric mean (CV%): 7,637 (47.7) ng·h/mL
  CL/F, geometric mean (CV%): 27,260 (51.9) mL/h
  Cmax, geometric mean (CV%): 1,879 (55.3) ng/mL
  Tmax, median (min–max): 2.00 (1.00–4.00) h
  t1/2, geometric mean (CV%): 9.010 (71.6) h
  tlag, median (min–max): 0.00 (0.00–0.25) h
Single ascending dose; single 400 mg, young
  AUCinf, geometric mean (CV%): 12,640 (36.1) ng·h/mL
  AUClast, geometric mean (CV%): 12,210 (33.3) ng·h/mL
  CL/F, geometric mean (CV%): 31,650 (36.1) mL/h
  Cmax, geometric mean (CV%): 2,767 (43.4) ng/mL
  Tmax, median (min–max): 4.00 (2.00–4.00) h
  t1/2, geometric mean (CV%): 8.527 (63.2) h
  tlag, median (min–max): 0.00 (0.00–0.00) h
[1]; SAD
  serious adverse events (SAEs): no serious adverse events
[1]; SAD, 10 mg and 30 mg cohorts, day 2, normal on day 7
  bilirubin levels: increasing trend of bilirubin levels
[1]; single 10 mg, young
  Abdominal discomfort, number of subjects (%): 0
  Cough, number of subjects (%): 0
  Eye swelling, number of subjects (%): 0
  Face injury, number of subjects (%): 0
  Headache, number of subjects (%): 0
  Hot flush, number of subjects (%): 0
  Hyperbilirubinemia, number of subjects (%): 2 (33.3)
  Hypoesthesia, number of subjects (%): 0
  Influenza, number of subjects (%): 0
  Pain in extremity, number of subjects (%): 0
  Proteinuria, number of subjects (%): 0
  Subjects with any TEAEs, number of subjects (%): 2 (33.3)
  Syncope, number of subjects (%): 0
[1]; single 30 mg, young
  Abdominal discomfort, number of subjects (%): 0
  Cough, number of subjects (%): 0
  Eye swelling, number of subjects (%): 0
  Face injury, number of subjects (%): 0
  Headache, number of subjects (%): 0
  Hot flush, number of subjects (%): 0
  Hyperbilirubinemia, number of subjects (%): 0
  Hypoesthesia, number of subjects (%): 0
  Influenza, number of subjects (%): 0
  Pain in extremity, number of subjects (%): 1 (16.7)
  Proteinuria, number of subjects (%): 0
  Subjects with any TEAEs, number of subjects (%): 2 (33.3)
  Syncope, number of subjects (%): 1 (16.7)
[1]; single 100 mg, young
  Abdominal discomfort, number of subjects (%): 0
  Cough, number of subjects (%): 0
  Eye swelling, number of subjects (%): 0
  Face injury, number of subjects (%): 0
  Headache, number of subjects (%): 0
  Hot flush, number of subjects (%): 0
  Hyperbilirubinemia, number of subjects (%): 1 (16.7)
  Hypoesthesia, number of subjects (%): 1 (16.7)
  Influenza, number of subjects (%): 0
  Pain in extremity, number of subjects (%): 0
  Proteinuria, number of subjects (%): 1 (16.7)
  Subjects with any TEAEs, number of subjects (%): 2 (33.3)
  Syncope, number of subjects (%): 0
[1]; single 200 mg, elderly
  Abdominal discomfort, number of subjects (%): 0
  Cough, number of subjects (%): 0
  Eye swelling, number of subjects (%): 0
  Face injury, number of subjects (%): 1 (16.7)
  Headache, number of subjects (%): 2 (33.3)
  Hot flush, number of subjects (%): 1 (16.7)
  Hyperbilirubinemia, number of subjects (%): 0
  Hypoesthesia, number of subjects (%): 0
  Influenza, number of subjects (%): 0
  Pain in extremity, number of subjects (%): 0
  Proteinuria, number of subjects (%): 0
  Subjects with any TEAEs, number of subjects (%): 2 (33.3)
  Syncope, number of subjects (%): 0
[1]; single 200 mg, young
  Abdominal discomfort, number of subjects (%): 1 (16.7)
  Cough, number of subjects (%): 0
  Eye swelling, number of subjects (%): 0
  Face injury, number of subjects (%): 0
  Headache, number of subjects (%): 0
  Hot flush, number of subjects (%): 0
  Hyperbilirubinemia, number of subjects (%): 0
  Hypoesthesia, number of subjects (%): 0
  Influenza, number of subjects (%): 0
  Pain in extremity, number of subjects (%): 0
  Proteinuria, number of subjects (%): 0
  Subjects with any TEAEs, number of subjects (%): 1 (16.7)
  Syncope, number of subjects (%): 0
[1]; single 400 mg, young
  Abdominal discomfort, number of subjects (%): 0
  Cough, number of subjects (%): 0
  Eye swelling, number of subjects (%): 0
  Face injury, number of subjects (%): 0
  Headache, number of subjects (%): 0
  Hot flush, number of subjects (%): 0
  Hyperbilirubinemia, number of subjects (%): 0
  Hypoesthesia, number of subjects (%): 0
  Influenza, number of subjects (%): 0
  Pain in extremity, number of subjects (%): 0
  Proteinuria, number of subjects (%): 0
  Subjects with any TEAEs, number of subjects (%): 0
  Syncope, number of subjects (%): 0
[1]; single or multiple doses
  overall safety and tolerability: generally well tolerated; also recorded: no remarkable or significant safety concerns; also recorded: safe and well tolerated
[2]; 4-week rat toxicology study
  no observed adverse effect level (NOAEL): 500 mg/kg/day
[2]; 4 weeks, up to 500 mg/kg/day
  adverse effects after repeated administration: did not show adverse effects
[3]
  adverse effects after repeated administration: did not show adverse effects
[4]
  protection of dopaminergic neurons: protect the dopaminergic neurons
[5]
  behavioral impairments: improved the behavioral impairments
[5]; substantia nigra and striatum
  protection of dopaminergic neuronal cells: protected the dopaminergic neuronal cells
